Results reported in ChEMBL document CHEMBL1146274, “Serendipitous discovery of novel imidazolopyrazole scaffold as selective androgen receptor modulators” (2007).

Tests used:
[1] = tested on: Rattus norvegicus; assay: Androgenic activity in castrated immature Sprague-Dawley rat assessed as ventral prostate weight stimulation at 2 mg/day, po by Hersherberger assay; type: functional, Prostate gland
How it was run: (§1)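 Castrated immature male rats were given oral doses once daily for 5 days in 20% cyclodextrin vehicle, n = 3 per group. Ventral prostate weight was normalized to the vehicle control. Percent stimulation was scaled with the vehicle group set to 0% and the testosterone-alone group set to 100%.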

[2] = organism: Rattus norvegicus; assay: Inhibition of testosterone-enhanced ventral prostate weight in castrated immature Sprague-Dawley rat; type: functional, Prostate gland; parameters: concentration or dose not given beside the values
How it was run: (§2)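 This was an antagonist mode in castrated immature male rats. Animals were dosed orally once daily for 5 days at 2 mg/day in 20% cyclodextrin, together with testosterone propionate 0.1 mg/day (about 1.3 mg/kg) subcutaneously in sesame oil, n = 3 per group. Percent inhibition of prostate weight was scaled with the vehicle group set to 100% and the testosterone-alone group set to 0%.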

[3] = tested on: Rattus norvegicus; assay: Anabolic activity assessed as stimulation of levator ani muscle weight in castrated immature Sprague-Dawley rat at 2 mg/day, po by Hersherberger assay
[4] = tested on: Rattus norvegicus; assay: Anabolic activity assessed as stimulation of levator ani muscle weight in sc dosed castrated immature Sprague-Dawley rat by Hersherberger assay; type: functional; settings: in the assay text read “po dosed” for “sc dosed”
How it was run: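 Castrated immature male rats received testosterone propionate by subcutaneous injection at the nape of the neck, 5 mg/kg in sesame oil. Levator ani weight was measured as percent stimulation, with the vehicle control set to 0% and the testosterone-alone group set to 100%.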

[5] = organism: Rattus norvegicus; assay: Androgenic activity in castrated immature Sprague-Dawley rat assessed as ventral prostate weight stimulation at 3 mg/ day by Hersherberger assay; type: functional, Prostate gland; how it was run: as §1
[6] = tested on: Rattus norvegicus; assay: Inhibition of ventral prostate weight in castrated immature Sprague-Dawley rat at 2 mg/day, po; type: functional, Prostate gland; parameters: scale not given: the % may be the effect or the level left; how it was run: as §2
[7] = tested on: Rattus norvegicus; assay: Anabolic activity assessed as stimulation of levator ani muscle weight in castrated immature Sprague-Dawley rat at 5 mg/day, sc by Hersherberger assay; type: functional
How it was run: (§3)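 Castrated immature male rats; agent given subcutaneously by injection at the nape of the neck in sesame oil. Compounds in the same table were dosed once daily for 5 days with N = 3/group. Tissue weight is expressed as percent stimulation, with the vehicle-treated control set to 0% and the testosterone-alone control set to 100%.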

[8] = tested on: Rattus norvegicus; assay: Androgenic activity in castrated immature Sprague-Dawley rat assessed as ventral prostate weight stimulation at 5 mg/day, sc by Hersherberger assay; type: functional, Prostate gland; how it was run: as §3

## CCN/C(=N\c1ccc(C#N)c(C(F)(F)F)c1)C1(C)CC(C(F)(F)F)=NN1 (centres undefined)
[1]
  Activity: <10%
[2]
  Inhibition: 18%
[3]
  Activity: 50%

## CC1(/C(=N/c2ccc(C#N)c(C(F)(F)F)c2)NS(C)(=O)=O)CC(C(F)(F)F)=NN1 (centres undefined)
[1]
  Activity: <10%
[2]
  Inhibition: <10%
[3]
  Activity: <10%

## C[C@@]12CC(C(F)(F)F)=NN1C(N)=N/C2=N\c1ccc(C#N)c(C(F)(F)F)c1
[2]
  Inhibition: <10%
[4]
  ED50: 0.85 mg/day
[5]
  Activity: 29%
[3]
  Activity: 72%

## CC12CC(c3c(F)c(F)c(F)c(F)c3F)=NN1C(N)=N/C2=N\c1ccc(C#N)c(C(F)(F)F)c1 (centres undefined)
[1]
  Activity: <10%
[2]
  Inhibition: <10%
[3]
  Activity: 21%

## CCN(CC)/C(=N\c1ccc(C#N)c(C(F)(F)F)c1)C1(C)CC(C(F)(F)F)=NN1 (centres undefined)
[1]
  Activity: 22%
[2]
  Inhibition: <10%
[3]
  Activity: 32%

## CC1(/C(N)=N/c2ccc(C#N)c(C(F)(F)F)c2)CC(C(F)(F)F)=NN1 (centres undefined)
[1]
  Activity: 39%
[2]
  Inhibition: 20%
[3]
  Activity: 76%

## CN/C(=N\c1ccc(C#N)c(C(F)(F)F)c1)C1(C)CC(C(F)(F)F)=NN1 (centres undefined)
[6]
  Activity: 15%
[2]
  Inhibition: 15%
[3]
  Activity: 17%

## CCOC(=O)C1=NN2C(N)=N/C(=N\c3ccc(C#N)c(C(F)(F)F)c3)C2(C)C1 (centres undefined)
[1]
  Activity: <10%
[2]
  Inhibition: <10%
[3]
  Activity: <10%

## CCC12CC(C(F)(F)F)=NN1C(N)=N/C2=N\c1ccc(C#N)c(C(F)(F)F)c1 (centres undefined)
[1]
  Activity: <10%
[2]
  Inhibition: <10%
[3]
  Activity: 16%

## CC12CC(C(F)(F)F)=NN1C(NC(=O)C(F)(F)F)=N/C2=N\c1ccc(C#N)c(C(F)(F)F)c1 (centres undefined)
[1]
  Activity: 55%
[2]
  Inhibition: 31%
[3]
  Activity: 61%

## CC12CC(C(F)(F)F)=NN1C(N)=N/C2=N\c1ccc(Cl)c(Cl)c1 (centres undefined)
[1]
  Activity: <10%
[2]
  Inhibition: 31%
[3]
  Activity: <10%

## CC12CC(C(F)(F)F)=NN1C(N)=N/C2=N\c1ccc(Br)c(C(F)(F)F)c1 (centres undefined)
[1]
  Activity: <10%
[2]
  Inhibition: <10%
[3]
  Activity: <10%

## CC12CC(C(F)(F)F)=NN1C(N)=N/C2=N\c1ccc([N+](=O)[O-])c(C(F)(F)F)c1 (centres undefined)
[1]
  Activity: <10%
[2]
  Inhibition: <10%
[3]
  Activity: <10%

## CC12CC(C(F)(F)F)=NN1C(=N)O/C2=N\c1ccc(C#N)c(C(F)(F)F)c1 (centres undefined)
[1]
  Activity: 55%
[3]
  Activity: 29%

## CON/C(=N\c1ccc(C#N)c(C(F)(F)F)c1)C1(C)CC(C(F)(F)F)=NN1 (centres undefined)
[1]
  Activity: 14%
[2]
  Inhibition: <10%
[3]
  Activity: 23%

## CC1(/C(=N/c2ccc(C#N)c(C(F)(F)F)c2)NO)CC(C(F)(F)F)=NN1 (centres undefined)
[1]
  Activity: <10%
[2]
  Inhibition: <10%
[3]
  Activity: <10%

## CC12CC=NN1C(N)=N/C2=N\c1ccc(C#N)c(C(F)(F)F)c1 (centres undefined)
[1]
  Activity: <10%
[2]
  Inhibition: <10%
[3]
  Activity: <10%

## C[C@]12CC(C(F)(F)F)=NN1C(N)=N/C2=N\c1ccc(C#N)c(C(F)(F)F)c1
[2]
  Inhibition: 30%
[4]
  ED50: 0.07 mg/day
[5]
  Activity: 36%
[3]
  Activity: 91%

## CCc1c(/N=C2\N=C(N)N3N=C(C(F)(F)F)CC23C)ccc(C#N)c1C(F)(F)F (centres undefined)
[1]
  Activity: <10%
[2]
  Inhibition: <10%
[3]
  Activity: 19%

## CC1(/C(=N/c2ccc(C#N)c(C(F)(F)F)c2)N2CCCC2)CC(C(F)(F)F)=NN1 (centres undefined)
[1]
  Activity: <10%
[2]
  Inhibition: <10%
[3]
  Activity: <10%

## C[C@](O)(CS(=O)(=O)c1ccc(F)cc1)C(=O)Nc1ccc(C#N)c(C(F)(F)F)c1 [(R)-BICALUTAMIDE]
[2]
  Inhibition: 70%

## CCC(=O)O[C@H]1CC[C@H]2[C@@H]3CCC4=CC(=O)CC[C@]4(C)[C@H]3CC[C@]12C [TESTOSTERONE PROPIONATE]
[7]
  Activity: 100%
[8]
  Activity: 100%
